PMC6520168 (ACS chemical neuroscience, 2019)
Entries after “also recorded” stand apart in the source; their conditions may differ. Where two headings read alike, the source gives them in different places.

Tests used:
MOR [1] = target: T1, MOR (Mus musculus, UniProt P42866); format: cell-based; settings: 24 h pretreatment
MOR [2] = target: T1, MOR; settings: 24 h pretreatment; values previously published; cited from earlier work
mice = settings: cited from earlier work
μ opioid receptor (MOR) = μ opioid receptor (MOR) (Mus musculus, UniProt P42866); assay: [35S]-GTPγS functional assay in mMOR-CHO cell membranes; format: biochemical
MOR in mouse thalamus = MOR in mouse thalamus (Mus musculus, UniProt P42866); assay: [35S]-GTPγS functional assay in mouse thalamus membranes; format: biochemical
morphine-pelleted mice = assay: Withdrawal assay in chronic morphine-pelleted mice; format: in vivo, mouse
κ opioid receptor (KOR) = κ opioid receptor (KOR) (Mus musculus, UniProt P33534); assay: [35S]-GTPγS functional assay in mKOR-CHO cells; format: biochemical
human NOP receptor = human NOP receptor (Homo sapiens, UniProt P41146); assay: [3H]nociceptin NOP receptor binding assay; settings: 3 μM test ligand
Summary of the method: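 Membranes came from CHO cells stably expressing human NOP receptor (~5 pmol/mg protein), lysed hypotonically in Tris/EDTA/PMSF (pH 7.4). Binding used 20 μg protein with 0.2 nM [3H]nociceptin in 50 mM Tris-HCl, 0.1% BSA, pH 7.4, with or without 3 μM test compound. Percent inhibition = 100% − (binding with compound − nonspecific)/(total − nonspecific) × 100%.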

DOR = settings: read-out: DOR Ki; cited from earlier work
hMOR = hMOR (Homo sapiens, UniProt P35372); assay: Ca2+ flux assay in Gαqi5 transfected hMOR-CHO cells; format: cell-based; settings: agonism study
δ opioid receptor (DOR) = δ opioid receptor (DOR) (Mus musculus, UniProt P32300); assay: [35S]-GTPγS functional assay in mDOR-CHO cells; format: biochemical
MOR [3] = target: T1, MOR; format: cell-based
MOR in rat thalamus = settings: cited from earlier work
[4] = 1 mg/kg s.c., morphine-pelleted mice
[5] = 50 mg/kg s.c., morphine-pelleted mice

T1 sequence (P42866 whole entry): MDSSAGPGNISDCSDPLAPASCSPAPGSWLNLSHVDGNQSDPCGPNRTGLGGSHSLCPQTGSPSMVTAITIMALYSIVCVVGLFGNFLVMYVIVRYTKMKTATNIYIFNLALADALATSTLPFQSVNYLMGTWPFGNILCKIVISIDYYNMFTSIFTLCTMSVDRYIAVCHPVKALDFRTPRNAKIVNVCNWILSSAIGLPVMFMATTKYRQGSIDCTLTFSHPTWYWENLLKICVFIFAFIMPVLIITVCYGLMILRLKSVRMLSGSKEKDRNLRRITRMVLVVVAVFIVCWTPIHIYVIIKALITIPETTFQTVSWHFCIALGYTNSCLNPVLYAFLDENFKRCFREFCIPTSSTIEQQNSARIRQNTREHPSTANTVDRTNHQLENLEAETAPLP
Chain of μ opioid receptor (MOR) (P42866 whole entry): as above
Chain of δ opioid receptor (DOR) (P32300 whole entry): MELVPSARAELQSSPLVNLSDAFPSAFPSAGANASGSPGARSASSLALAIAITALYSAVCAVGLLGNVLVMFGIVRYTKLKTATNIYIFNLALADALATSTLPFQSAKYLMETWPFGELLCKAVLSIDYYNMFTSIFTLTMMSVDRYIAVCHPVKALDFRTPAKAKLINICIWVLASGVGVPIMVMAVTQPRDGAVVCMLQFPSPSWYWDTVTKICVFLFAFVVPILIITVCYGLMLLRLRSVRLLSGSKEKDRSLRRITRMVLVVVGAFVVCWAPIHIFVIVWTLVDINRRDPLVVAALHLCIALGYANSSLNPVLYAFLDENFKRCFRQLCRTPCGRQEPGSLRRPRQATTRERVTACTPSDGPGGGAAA
Chain of human NOP receptor (P41146 whole entry): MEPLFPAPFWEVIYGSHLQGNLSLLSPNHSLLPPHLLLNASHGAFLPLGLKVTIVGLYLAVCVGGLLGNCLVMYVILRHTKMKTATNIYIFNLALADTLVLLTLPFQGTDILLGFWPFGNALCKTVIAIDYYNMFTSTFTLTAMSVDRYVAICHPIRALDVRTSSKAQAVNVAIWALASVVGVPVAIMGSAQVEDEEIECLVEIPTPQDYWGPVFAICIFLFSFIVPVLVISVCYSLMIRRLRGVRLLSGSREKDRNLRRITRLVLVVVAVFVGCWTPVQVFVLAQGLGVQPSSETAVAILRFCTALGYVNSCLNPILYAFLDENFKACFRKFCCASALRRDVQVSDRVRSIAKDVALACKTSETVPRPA
Chain of κ opioid receptor (KOR) (P33534 whole entry): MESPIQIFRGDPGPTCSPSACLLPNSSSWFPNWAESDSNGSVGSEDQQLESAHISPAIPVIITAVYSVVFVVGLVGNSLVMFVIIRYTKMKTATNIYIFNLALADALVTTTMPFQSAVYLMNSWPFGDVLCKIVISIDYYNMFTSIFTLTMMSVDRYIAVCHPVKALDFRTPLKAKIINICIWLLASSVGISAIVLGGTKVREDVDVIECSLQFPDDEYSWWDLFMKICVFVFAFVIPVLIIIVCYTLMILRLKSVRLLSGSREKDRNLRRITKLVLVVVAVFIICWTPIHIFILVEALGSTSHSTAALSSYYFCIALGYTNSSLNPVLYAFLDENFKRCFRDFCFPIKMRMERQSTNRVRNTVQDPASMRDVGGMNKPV
Chain of hMOR (P35372 whole entry): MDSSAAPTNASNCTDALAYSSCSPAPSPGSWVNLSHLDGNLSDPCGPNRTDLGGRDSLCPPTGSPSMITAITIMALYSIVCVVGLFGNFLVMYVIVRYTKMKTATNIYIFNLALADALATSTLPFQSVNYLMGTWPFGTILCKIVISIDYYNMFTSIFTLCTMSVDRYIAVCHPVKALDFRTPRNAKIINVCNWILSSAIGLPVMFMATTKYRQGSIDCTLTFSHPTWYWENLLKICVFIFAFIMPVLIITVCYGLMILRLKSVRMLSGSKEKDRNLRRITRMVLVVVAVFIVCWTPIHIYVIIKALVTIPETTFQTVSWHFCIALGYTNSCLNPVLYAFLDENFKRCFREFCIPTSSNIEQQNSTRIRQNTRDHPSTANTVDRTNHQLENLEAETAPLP
Chain of MOR in mouse thalamus (P42866 whole entry): as the sequence (P42866 whole entry) above

## C[C@@H](NC(=O)[C@@H](N)Cc1ccc(O)cc1)C(=O)NCC(=O)N(C)[C@@H](Cc1ccccc1)C(=O)NCCO [DAMGO, [D-Ala^2, N-MePhe^4, Gly-ol]-enkephalin, reference compound]
MOR [1]; versus vehicle
  Reduction in receptor density (Bmax): ~50%
MOR [2]
  Bmax (pmol/mg) of [3H]naloxone saturation binding after pretreatment: 1.49 ± 0.12 pmol/mg

## O=C(N[C@H]1CC[C@@]2(O)[C@H]3Cc4ccc(O)c5c4[C@@]2(CCN3CC2CC2)[C@H]1O5)c1cccc2cc[nH]c12 [NAN, 17-cyclopropylmethyl-3,14β-dihydroxy-4,5α-epoxy-6α-(indole-7-carboxamido)morphinan]
MOR [1]; 1 μM
  Bmax (pmol/mg) of [3H]naloxone saturation binding after pretreatment: 3.92 ± 0.20 pmol/mg
mice
  Antinociception in the tail-flick assay: did not produce antinociception
mice; mice, warm water tail immersion assay
  Antagonism of the antinociceptive activity of morphine: almost completely antagonized
μ opioid receptor (MOR); 5 nM coincubation, mMOR-CHO cells and thalamus
  Effect on the DAMGO Emax value: did not have any effect on the DAMGO Emax value
μ opioid receptor (MOR); mMOR-CHO cells
  MOR stimulation compared to other ligands: low MOR stimulation that was significantly less than DAMGO and similar to NAQ and nalbuphine
μ opioid receptor (MOR); read-out: Emax (% DAMGO)
  Emax: 25.5 ± 1.58%
MOR in mouse thalamus
  MOR stimulation compared to other ligands: low MOR stimulation that was significantly less than DAMGO and similar to NAQ and nalbuphine
morphine-pelleted mice; [4]
  Escape jumps versus 1 mg/kg NTX: significantly less
  Wet-dog shakes versus 1 mg/kg NTX: significantly less
morphine-pelleted mice; 10 mg/kg s.c., morphine-pelleted mice
  Escape jumps versus 1 mg/kg NTX: not significantly different
morphine-pelleted mice; [5]
  Escape jumps versus 1 mg/kg NTX: not significantly different
  Paw tremors versus 1 mg/kg NTX: significantly less
  Wet-dog shakes versus 1 mg/kg NTX: significantly less
morphine-pelleted mice; 50 mg/kg s.c., placebo-pelleted mice, 20 min observation
  Withdrawal signs in placebo-pelleted mice: did not induce any significant withdrawal signs
κ opioid receptor (KOR); KOR EC50 (nM), mKOR-CHO
  EC50: 17.8 ± 3.24 nM
κ opioid receptor (KOR); read-out: KOR Emax (% max of U50,488H), mKOR-CHO, relative to 5 μM U50,488H
  Emax: ~74%
Human NOP receptor
  Inhibition of [3H]-nociceptin binding to the NOP receptor: did not inhibit binding; also recorded: did not show NOP binding
DOR
  Ki: 13.7 ± 1.39 nM
hMOR
  Agonism in Ca2+ flux assay: no apparent agonism
δ opioid receptor (DOR); DOR EC50 (nM), mDOR-CHO
  EC50: 22.8 ± 3.95 nM
δ opioid receptor (DOR); read-out: DOR Emax (% max of SNC80), mDOR-CHO, relative to 5 μM SNC80
  Emax: ~27%

## O=C(N[C@H]1CC[C@@]2(O)[C@H]3Cc4ccc(O)c5c4[C@@]2(CCN3CC2CC2)[C@H]1O5)c1cc2ccccc2cn1 [NAQ, 17-cyclopropyl-methyl-3,14β-dihydroxy-4,5α-epoxy-6α-(isoquinoline-3-carboxamido)morphinan]
MOR [1]; versus vehicle
  Apparent increase in [3H]naloxone KD value after treatment: 3.5–4 fold
MOR [2]
  Bmax (pmol/mg) of [3H]naloxone saturation binding after pretreatment: 3.75 ± 0.34 pmol/mg
MOR [3]
  Change of DAMGO EC50 value after ligand pretreatment (desensitization): did not produce a significant change

## O=C1CC[C@@]2(O)[C@H]3Cc4ccc(O)c5c4[C@@]2(CCN3CC2CC2)[C@H]1O5 [NTX, naltrexone]
MOR in rat thalamus
  Functional character in the rat thalamus: pure antagonists

## Oc1ccc2c3c1O[C@H]1[C@@H](O)CC[C@@]4(O)[C@@H](C2)N(CC2CCC2)CC[C@]314 [nalbuphine]
MOR in rat thalamus
  Functional character in the rat thalamus: pure antagonists
